Measured values taken from ChEMBL document CHEMBL1132924, “Molecular determinants of MAO selectivity in a series of indolylmethylamine derivatives: biological activities, 3D-QSAR/CoMFA analysis, and computational simulation of ligand recognition” (J Med Chem, 2000).
pKi: −log10 of the molar value.

Experiments:
[1] = target: T1, Amine oxidase [flavin-containing] A (Rattus norvegicus, UniProt P21396); assay: (§1) Inhibitory activity against Monoamine oxidase A
T1 sequence (P21396 whole entry): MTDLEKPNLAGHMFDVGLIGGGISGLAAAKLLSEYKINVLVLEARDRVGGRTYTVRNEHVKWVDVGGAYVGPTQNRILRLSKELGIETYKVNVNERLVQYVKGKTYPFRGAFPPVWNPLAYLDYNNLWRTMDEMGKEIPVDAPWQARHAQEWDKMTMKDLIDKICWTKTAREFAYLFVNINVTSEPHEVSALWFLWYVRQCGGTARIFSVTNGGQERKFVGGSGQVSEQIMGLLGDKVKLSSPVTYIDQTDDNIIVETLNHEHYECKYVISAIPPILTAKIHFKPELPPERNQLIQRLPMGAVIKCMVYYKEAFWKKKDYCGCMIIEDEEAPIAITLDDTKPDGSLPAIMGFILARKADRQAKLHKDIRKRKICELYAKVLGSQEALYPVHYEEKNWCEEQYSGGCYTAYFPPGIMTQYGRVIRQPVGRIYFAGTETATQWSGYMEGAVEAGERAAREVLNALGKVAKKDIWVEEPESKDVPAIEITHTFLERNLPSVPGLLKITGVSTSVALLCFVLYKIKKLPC
Summary of the method: (§2)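 Rat liver mitochondrial fraction (male Sprague-Dawley, 200-250 g), homogenised in 50 mM potassium phosphate pH 7.2. Kynuramine 40 µM as substrate with MAO-B activity blocked beforehand by L-deprenyl, product read at 324 nm. Ki for reversible complex formation obtained by direct analysis of spectrophotometric reaction progress curves over varying inhibitor concentrations.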

[2] = target: T2, Amine oxidase [flavin-containing] B (Rattus norvegicus, UniProt P19643); assay: (§3) Inhibitory activity against Monoamine oxidase B
T2 sequence (P19643 whole entry): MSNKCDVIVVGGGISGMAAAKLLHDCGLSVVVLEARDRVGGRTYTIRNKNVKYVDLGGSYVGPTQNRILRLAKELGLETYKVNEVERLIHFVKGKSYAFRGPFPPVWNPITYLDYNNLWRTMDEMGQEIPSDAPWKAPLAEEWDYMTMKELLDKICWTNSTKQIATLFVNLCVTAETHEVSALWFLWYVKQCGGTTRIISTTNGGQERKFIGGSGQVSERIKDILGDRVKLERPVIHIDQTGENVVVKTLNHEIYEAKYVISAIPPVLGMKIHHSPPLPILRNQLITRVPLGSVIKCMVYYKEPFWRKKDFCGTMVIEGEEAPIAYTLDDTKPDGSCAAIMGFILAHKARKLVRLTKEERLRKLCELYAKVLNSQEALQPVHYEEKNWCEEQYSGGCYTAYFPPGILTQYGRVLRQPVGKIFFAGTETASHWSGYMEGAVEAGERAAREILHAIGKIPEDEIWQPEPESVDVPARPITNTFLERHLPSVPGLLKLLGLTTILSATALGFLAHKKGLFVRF
Summary of the method: (§4)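 Enzyme is a mitochondrial fraction from livers of male Sprague-Dawley rats (200-250 g), homogenised in 50 mM potassium phosphate pH 7.2. Activity followed at 37 °C with 333 µM benzylamine, product appearance read at 250 nm. Ki for reversible complex formation came from direct fitting of progress curves recorded at varying inhibitor concentrations.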

[3] = target: T1, Amine oxidase [flavin-containing] A; assay: as §1; summary of the method: as §2; remark: listed apart in the source
[4] = target: T2, Amine oxidase [flavin-containing] B; assay: as §3; summary of the method: as §4; remark: listed apart in the source

SMILES | pKi [1] | pKi [2] | pKi [3] | pKi [4]
c1ccc(CNCc2cn(Cc3ccccc3)c3ccccc23)cc1 | 3.61 | 3.44 | 3.61 | –
CCNCc1cn(Cc2ccccc2)c2ccccc12 | 3.58 | 3.37 | 3.58 | –
C#CCN(Cc1ccccc1)Cc1cc2ccccc2n1C | 5.00 | 4.22 | 5.00 | –
C#CCNCc1cc2cc(OCc3ccccc3)ccc2[nH]1 | 6.10 | 9.12 | – | –
C#CCNCc1cc2cc(O)ccc2n1C | 5.40 | 5.05 | 5.40 | –
CC(C)NCc1cn(Cc2ccccc2)c2ccccc12 | 3.88 | 3.36 | 3.88 | –
C#CCN(C)Cc1cn(Cc2ccccc2)c2ccccc12 | 3.80 | 3.32 | 3.80 | –
CNCc1cn(Cc2ccccc2)c2ccccc12 | 3.78 | 3.47 | 3.78 | –
Cn1c(CNCc2ccccc2)cc2ccccc21 | 4.47 | 4.32 | 4.47 | –
CC#CCN(Cc1ccccc1)Cc1cc2ccccc2n1C | < 3.00 | 4.30 | – | –
c1ccc(CNCc2cc3ccccc3[nH]2)cc1 | 4.06 | 3.80 | 4.06 | –
CC#CCNCc1cc2cc(OCc3ccccc3)ccc2[nH]1 | – | 7.82 | 4.82 | –
C#CCN(Cc1ccccc1)Cc1cn(Cc2ccccc2)c2ccccc12 | < 3.00 | 3.59 | – | –

The remaining compounds from weak to strong by pKi [1], led by results:

pKi [1] | pKi [2] | pKi [3] | pKi [4] | SMILES
6.62 | 5.42 | 6.62 | – | C#CCNCc1cc2ccccc2n1C
8.24 | 5.06 | 8.24 | – | CC#CCN(C)Cc1cc2cc(O)ccc2n1C
8.37 | 7.52 | 8.37 | – | CC#CCN(C)Cc1cc2ccccc2n1C
8.40 | 6.09 | 8.40 | – | C#CCN(C)Cc1cc2cc(O)ccc2n1C
8.82 | 7.52 | 8.82 | 7.24 | C#CCN(C)Cc1cc2cc(OC)ccc2n1C
8.85 | 6.43 | 8.85 | – | CC#CCN(C)Cc1cc2cc(OC)ccc2n1C
9.10 | 8.40 | 9.09 | – | C#CCNCc1cc2cc(OC)ccc2n1C
9.52 | 8.52 | 9.52 | – | C#CCN(C)Cc1cc2ccccc2n1C
